Assay results as given in ChEMBL document CHEMBL1131058, “Studies on quinazolines and 1,2,4-benzothiadiazine 1,1-dioxides. 8.1, 2 synthesis and pharmacological evaluation of tricyclic fused quinazolines and 1,2,4-benzothiadiazine 1,1-dioxides as potential alpha1-adrenoceptor antagonists” (J Med Chem, 1998).

Experiments:
[1] = target: T1, Adrenergic receptor alpha-1 (Rattus norvegicus, UniProt P15823+P23944+P43140); assay: Displacement of [3H]-prazosin from Alpha-1 adrenergic receptor of rat cortical membranes; format: cell membranes, Membrane
T1 sequence (P15823 whole entry): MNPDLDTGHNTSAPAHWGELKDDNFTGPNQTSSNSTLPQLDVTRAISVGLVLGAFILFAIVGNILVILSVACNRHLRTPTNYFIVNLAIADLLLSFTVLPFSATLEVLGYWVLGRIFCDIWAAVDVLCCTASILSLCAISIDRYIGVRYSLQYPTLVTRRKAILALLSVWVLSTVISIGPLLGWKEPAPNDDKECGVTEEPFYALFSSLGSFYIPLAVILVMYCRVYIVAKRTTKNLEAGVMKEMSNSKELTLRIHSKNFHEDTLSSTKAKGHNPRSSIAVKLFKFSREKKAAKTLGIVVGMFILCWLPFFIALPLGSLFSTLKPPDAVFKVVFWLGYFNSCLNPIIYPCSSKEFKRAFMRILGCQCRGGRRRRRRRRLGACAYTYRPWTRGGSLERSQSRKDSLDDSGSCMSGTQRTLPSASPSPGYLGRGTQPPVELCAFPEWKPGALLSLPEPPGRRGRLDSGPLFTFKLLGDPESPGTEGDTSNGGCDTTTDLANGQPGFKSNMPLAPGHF
T1 sequence (P23944 whole entry): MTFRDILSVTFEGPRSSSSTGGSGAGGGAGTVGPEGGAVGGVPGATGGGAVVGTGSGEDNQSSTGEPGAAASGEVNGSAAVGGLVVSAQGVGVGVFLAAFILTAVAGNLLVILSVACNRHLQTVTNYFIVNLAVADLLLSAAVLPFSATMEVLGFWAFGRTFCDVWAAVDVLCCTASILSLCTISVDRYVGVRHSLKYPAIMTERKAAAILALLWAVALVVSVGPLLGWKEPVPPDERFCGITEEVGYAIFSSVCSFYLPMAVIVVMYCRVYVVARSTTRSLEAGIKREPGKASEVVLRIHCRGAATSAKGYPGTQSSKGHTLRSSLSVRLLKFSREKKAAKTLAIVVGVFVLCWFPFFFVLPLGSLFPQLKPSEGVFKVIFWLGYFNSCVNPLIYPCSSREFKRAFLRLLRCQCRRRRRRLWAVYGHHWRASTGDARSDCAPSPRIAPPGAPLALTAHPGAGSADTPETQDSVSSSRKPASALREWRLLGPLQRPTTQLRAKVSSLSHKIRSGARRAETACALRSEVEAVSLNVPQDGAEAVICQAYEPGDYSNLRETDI
T1 sequence (P43140 whole entry): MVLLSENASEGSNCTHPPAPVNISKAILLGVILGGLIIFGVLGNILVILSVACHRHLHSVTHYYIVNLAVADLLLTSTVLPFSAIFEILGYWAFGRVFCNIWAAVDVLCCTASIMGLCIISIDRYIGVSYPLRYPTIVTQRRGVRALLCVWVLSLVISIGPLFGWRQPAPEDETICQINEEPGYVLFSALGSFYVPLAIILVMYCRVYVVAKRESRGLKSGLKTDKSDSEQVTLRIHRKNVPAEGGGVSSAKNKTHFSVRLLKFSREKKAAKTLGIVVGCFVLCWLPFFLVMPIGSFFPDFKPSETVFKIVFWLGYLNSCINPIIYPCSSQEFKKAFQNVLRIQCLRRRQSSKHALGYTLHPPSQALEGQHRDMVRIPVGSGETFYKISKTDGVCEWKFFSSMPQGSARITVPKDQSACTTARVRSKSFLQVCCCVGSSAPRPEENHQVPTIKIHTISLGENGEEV
Summary of the method: (§1)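 Triplicate competition binding against 0.2-0.25 nM [³H]prazosin in Tris buffer pH 7.4, 30 min at room temperature. Competitor range 0.1-200 nM. Nonspecific binding defined with 10 µM phentolamine. Reaction stopped by GF/B filtration with two cold Tris washes. Membrane protein 300-400 µg per assay. Ki calculated from the data; mean ± SEM of 3-6 experiments.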

[2] = target: T2, Alpha-1A adrenergic receptor (Rattus norvegicus, UniProt P43140); assay: Displacement of [3H]prazosin from Alpha-1A adrenergic receptor of rat submaxillary gland membranes; format: cell membranes, Membrane; summary of the method: as §1
T2 sequence (P43140 whole entry): T1 sequence (P43140 whole entry)

[3] = Selectivity ratio for binding affinity towards alpha2 and alpha-1 adrenoceptors
Summary of the method: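 Ratio of α2 Ki ([³H]clonidine binding) to α1 Ki ([³H]prazosin binding), both measured in rat cortical membrane competition assays.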

Row | SMILES | Ki [1] [nM] | Ki [2] [nM] | Ratio [3]
1 | COc1ccccc1N1CCN(C[C@@H]2CN=C3c4ccccc4N=C(SC)N32)CC1 | 144 | 122 | 62.5
2 | Oc1nc2ccccc2c2ncc(CN3CCN(c4ccccc4Cl)CC3)n12 |  |  | 382
3 | COc1ccccc1N1CCN(C[C@H]2CN=C3c4ccccc4NC(=O)N32)CC1 | 0.13 | 0.23 | 1410
4 | COc1ccccc1N1CCN(C[C@@H]2CN=C3c4ccccc4NC(=O)N32)CC1 | 26 | 55 | > 384
5 | COc1ccccc1N1CCN(C[C@H]2CN=C3c4ccccc4N=C(SC)N32)CC1 | 1 | 1.5 | 3500
6 | COc1ccccc1N1CCN(CC2CN3C(=O)Nc4ccccc4C3=N2)CC1 (stereo unspecified) | 0.93 | 0.65 | 247
7 | COc1ccccc1N1CCN(Cc2cn3c(O)nc4ccccc4c3n2)CC1 |  |  | 1030
8 | COc1ccccc1N1CCN(Cc2cnc3c4ccccc4nc(O)n23)CC1 |  |  | 1550
9 | COc1ccccc1N1CCN(CC2CN=C3c4ccccc4N=C(SC)N32)CC1 (stereo unspecified) | 0.9 | 0.93 | 1080
